In the library only some 1.2% were active in any assay of this set; here they are far more common.
ARFGAP1 inh – rat ARFGAP1 inhibition | Q62848 | Arfgap1-stimulated ARF1 GTP hydrolysis, GDP FP detection | inhibition, % at 16.5 µM | actives 0.26% (n = 360,000) | AID 651572;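 active = inhibition above a per-plate limit, mean inhibition of low control wells plus 3 SD, cut at about 25% in these data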;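 note: 0% = DMSO wells with enzyme and 100% = wells lacking Arfgap1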
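material = rat Arfgap1 catalytic domain, aa 1-136 | also added = human ARF1(Δ1-17)-GTP substrate | compound dosing = one concentration, 16.5 µM, DMSO 1.26% | times = GTP hydrolysis reaction 2 h at 25 °C | measured by = FP, GDP Alexa 633 tracer displaced from anti-GDP antibody, 620/688 nm | evaluation = percent inhibition of Arfgap1-stimulated GTP hydrolysis | replication = single well per compound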
IDE cell activ – boosts human insulin-degrading enzyme activity in HEK cells | P14735 | actives 0.073% (n = 340,000) | FAbeta-B cleavage, fluorescence polarization; 0% vehicle, 100% cell-free pure enzyme wells | activation, % at 5.96 µM;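 active = activation above the mean of all tested compounds plus 3 SD, set per screening campaign, cut at about 17% in these data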
Target sequence (P14735 whole entry, looked up): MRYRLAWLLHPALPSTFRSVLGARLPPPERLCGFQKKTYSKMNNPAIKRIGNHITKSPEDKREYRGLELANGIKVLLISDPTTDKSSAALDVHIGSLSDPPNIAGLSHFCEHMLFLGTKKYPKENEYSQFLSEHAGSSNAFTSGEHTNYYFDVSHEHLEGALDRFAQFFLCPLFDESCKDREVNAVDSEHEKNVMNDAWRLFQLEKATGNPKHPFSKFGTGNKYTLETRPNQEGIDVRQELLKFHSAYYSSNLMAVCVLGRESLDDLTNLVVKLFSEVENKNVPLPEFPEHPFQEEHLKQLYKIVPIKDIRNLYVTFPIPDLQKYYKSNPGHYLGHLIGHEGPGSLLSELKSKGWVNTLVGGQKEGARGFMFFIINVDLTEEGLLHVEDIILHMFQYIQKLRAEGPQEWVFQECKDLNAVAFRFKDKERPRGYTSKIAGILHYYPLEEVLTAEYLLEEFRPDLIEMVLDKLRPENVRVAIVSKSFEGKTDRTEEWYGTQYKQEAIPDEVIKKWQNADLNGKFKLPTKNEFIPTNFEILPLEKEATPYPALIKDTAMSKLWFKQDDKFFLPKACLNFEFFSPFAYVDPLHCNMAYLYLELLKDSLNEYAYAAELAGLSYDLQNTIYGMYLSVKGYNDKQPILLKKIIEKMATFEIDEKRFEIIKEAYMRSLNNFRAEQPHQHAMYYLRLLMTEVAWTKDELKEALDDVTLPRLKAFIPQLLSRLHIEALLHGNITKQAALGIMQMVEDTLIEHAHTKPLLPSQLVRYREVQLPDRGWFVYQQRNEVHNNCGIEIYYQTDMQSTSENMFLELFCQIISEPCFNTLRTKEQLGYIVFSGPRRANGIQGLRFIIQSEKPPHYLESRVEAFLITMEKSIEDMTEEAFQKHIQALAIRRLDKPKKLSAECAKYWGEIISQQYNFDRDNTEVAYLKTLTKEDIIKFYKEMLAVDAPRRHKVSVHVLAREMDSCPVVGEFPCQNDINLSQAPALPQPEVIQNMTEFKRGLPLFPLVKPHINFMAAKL
ASAP1 GAP inh – blocks human ASAP1-stimulated Arf1 GTP hydrolysis; Q9ULH1; GDP FP detection; inhibition, % at 16.5 µM; actives 0.19% (n = 360,000); AID 624377; in the data active = inhibition above about 25%;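 note: 0% = vehicle with enzyme and substrate and 100% = no enzyme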
PREPL inhibitor – human PREPL enzyme inhibition; recombinant PREPL, fluorescence polarization activity-based probe; inhibition, % at 5.96 µM; actives 0.68% (n = 320,000);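 note: 0% = enzyme with DMSO and 100% = wells lacking enzyme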
IDE inh – inhibitors of human insulin-degrading enzyme in cells; inhibition, % at 5.59 µM; actives 0.41% (n = 320,000); P14735; HEK cells, FAbetaB cleavage, fluorescence polarization; AID 434962;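 active = percent inhibition above the average of all tested compounds plus 3 SD, set per screening campaign, cut at about 16% in these data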;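 note: IDE supplied by intact live HEK cells; FP after avidin binding of uncleaved biotin substrate so inhibition keeps polarization high; 0% = DMSO wells and 100% = 60 µM reference IDE inhibitor Ii1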
PREPL confirm – human PREPL inhibition, confirmation. shares compounds with PREPL inhibitor. recombinant PREPL, fluorescence polarization activity probe. inhibition, % at 5.96 µM. AID 2803. actives 67% (n = 2,000);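 note: 0% = protein with DMSO and 100% = wells lacking protein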
The depositor's hits bear a star; . = not tested or not shown. Cut-off read from the data, not from the text of the source, unless noted: active = inhibition above about 43%; inactive = the rest.

SMILES	ARFGAP1 inh	IDE cell activ	ASAP1 GAP inh	PREPL inhibitor	IDE inh	PREPL confirm
COC(=O)c1cn(Nc2ncc(C(F)(F)F)cc2Cl)c(=O)c2ccccc12	3	1	-1	0	-1	.
Cc1ccc(Nc2nc(N3CCOCC3)c3ccccc3n2)cc1	17	1	-13	34	6	.
O=C(NCCc1ccccc1)c1ccc(-c2ccc(F)c(F)c2)c2ccoc12	-7	.	-2	.	.	.
CN(C)c1ccc(C(CNC(=O)c2ccccc2)c2c[nH]c3ccccc23)cc1 (configuration not stated)	11	8	17	51*	-2	59*
Nc1[nH]c(C(=O)c2ccccc2)c(-c2cccc3ccccc23)c1C(=O)c1ccc(Br)cc1	-5	.	-4	.	.	.
Nc1[nH]nc2c1NN(c1ccc(Cl)cc1Cl)N2	-1	8	-5	43*	12	13
COc1cccc2sc(Nc3nc(-c4ccccn4)cs3)nc12	.	-2	.	50*	10	46*
C/C(=N\Nc1ccc([N+](=O)[O-])cc1)c1cccc(N)c1	-1	2	11	55*	5	46*
O=[N+]([O-])c1ccc2c(c1)C(N1CCOCC1)/C(=C/COc1ccc(F)cc1)O2 (configuration not stated)	-3	1	9	48*	1	36
CCCCCNC(=O)c1ccc2c(=O)[nH]c3c(C(=O)NCC4CCCO4)sc(=S)n3c2c1 (configuration not stated)	0	1	7	61*	0	57*
CC(C)[C@H](NC(=O)N1CCOCC1)C(=O)N1CCC[C@H]1C(=O)NCc1ccccc1	-11	.	-8	.	.	.
COC(=O)c1ccc(Cn2cc(Cl)cn2)o1	5	0	-1	-3	2	.
Cc1ccc(CNC(=O)c2ccc(Br)o2)cc1	0	2	9	-15	0	.
O=C(CCc1c[nH]c2ccccc12)NCCc1ccc(Cl)cc1	13	2	-11	-1	-8	.
CC1CC(C)(C)CC2(C1)NC(=O)N(CC(=O)Nc1ccc3[nH]c(=O)[nH]c3c1)C2=O (configuration not stated)	9	4	0	49*	-2	38
O=C(O)c1cc(O)ccc1O	4	1	6	.	.	.
CC#C[C@]1(O)CC[C@H]2[C@@H]3CCC4=CC(=O)CCC4=C3[C@@H](c3ccc(N(C)C)cc3)C[C@@]21C	-7	-3	-18	50*	3	46*
COc1cc(NC(=O)CN2CCN(c3ccccc3F)CC2)c(C)cc1[N+](=O)[O-]	5	3	-2	55*	4	69*
COc1cc([C@H]2c3[nH]c4ccccc4c3C[C@H]3C(=O)N4[C@@H](c5cc(OC)c(OC)c(OC)c5)c5[nH]c6ccccc6c5C[C@H]4C(=O)N23)cc(OC)c1OC	.	1	.	2	-2	.
CN1CCN(C(c2cccc(C(F)(F)F)c2)c2nnnn2C(C)(C)C)CC1 (configuration not stated)	-5	-1	-4	43*	0	32
CC(=O)N1CCC(=NNc2nc3ccccc3[nH]2)CC1	5	.	-7	54*	0	6
CC(=O)c1ccc(NC(=O)c2cn(-c3ccccc3)nc2-c2ccncc2)cc1	-10	5	6	11	1	.
COc1ccc(-c2cn(Cc3ccc4c(c3)C(=O)c3ccccc3C4=O)nn2)cc1	-10	-1	-7	48*	4	37
O=C1NN(c2ccccc2)C(=O)/C1=C\c1cccc(OC(=O)c2cccs2)c1	-3	3	-6	57*	5	34
O=C(CNS(=O)(=O)c1c(F)cc(F)cc1Br)OCC(=O)N1CCCC1=O	-5	-3	2	22	4	.
SMILES	ARFGAP1 inh	IDE cell activ	ASAP1 GAP inh	PREPL inhibitor	IDE inh	PREPL confirm
Nc1ccc2ncccc2c1N	6	3	15	47*	12	46*
Fc1cccc(CCN2CCNC[C@@H]2CC2CCCCC2)c1	4	1	19	44*	3	42
COc1ccc(-c2c(-c3ccccc3)c(C(=O)C(=O)NCCCN(C)C)n3ccc4cc(OC)c(OC)cc4c23)cc1OC	4	5	9	46*	3	52*
O=C(NCc1ccccc1)c1ccc2c(=O)[nH]c3c(C(=O)NCC4CCCO4)sc(=S)n3c2c1 (configuration not stated)	3	2	7	44*	7	64*
CSc1nc(O)c(/C=C2\C=Nc3ccccc32)[nH]1	4	-1	8	33	3	.
Cc1ccc(Nc2nc(CSc3nnc(-c4cccnc4)n3-c3ccccc3C)cs2)cc1	1	-11	-5	38	5	.
O=C(O)c1cc(O)c2c(c1)[C@H]([C@H]1c3cc(C(=O)O)cc(O)c3C(=O)c3c(O[C@@H]4O[C@H](CO)[C@@H](O)[C@H](O)[C@H]4O)cccc31)c1cccc(OC3O[C@H](CO)[C@@H](O)[C@H](O)[C@H]3O)c1C2=O (some centres not stated)	-7	5	9	105*	2	92*
COc1ccc(C2CC(=O)Oc3c(C(CCN4CCCC(C)C4)c4ccc(N(C)C)cc4)c(OC)cc(OC)c32)cc1 (configuration not stated)	-5	5	6	44*	5	60*
COc1ccc(CN2C[C@@]3(O)CC[C@@H](O)[C@@H](OC)[C@@H]3[C@@]2(C)[C@H](O)CC=C(C)C)cc1	6	.	-1	.	.	.
CCc1ccc(S(=O)(=O)Nc2cc(SCC(=O)O)c(O)c3ccccc23)cc1	14	-2	-1	13	8	.
Cc1ccc2c(c1)c(C)cc[n+]2Cc1ccccc1	3	-2	-3	50*	5	29
CC(C)Nc1ccc(Nc2ccnc3cc4ccccc4cc23)cc1	17	-4	6	60*	-1	62*
COC(=O)c1cc2c(=O)n3ccccc3nc2n(Cc2cccnc2)c1=N	.	.	.	4	-8	.
O=C1CCCCC(=O)[C@H](OC(=O)c2ccccc2)C[C@H](c2ccccc2)O1	-2	.	4	.	.	.
Cc1c(CCOC(=O)c2cccc([N+](=O)[O-])c2)sc[n+]1CC(=O)c1ccccc1	5	2	-3	51*	6	21
C[n+]1ccccc1/C=C/c1cc(Br)ccc1O	-5	1	-3	44*	4	30
c1ccc(CNc2nc(-c3ccccn3)nc3ccccc23)cc1	-15	-5	9	67*	2	64*
CCC(CO)Oc1cc(NCc2ccccc2C(F)(F)F)c2ncn(C(C)C)c2c1 (configuration not stated)	4	0	13	48*	-7	20
